From ChEMBL document CHEMBL1135646, “In vitro photodynamic properties of chalcogenopyrylium analogues of the thiopyrylium antitumor agent AA1” (J Med Chem, 2002)

What was measured:
[1] = compound evaluated for dark induced toxicity toward COLO-26, murine colon carcinoma cell line; assay type: cell-based; conditions: mouse, COLO-26 (Colon 26) murine colon carcinoma cells; read-out: LD50 (the source's name)
Procedure, shortened: (§1)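 Colo-26 murine colon carcinoma cells were grown in RPMI 1640 with 10% FCS at 37 °C, 5% CO2, and plated at 5×10^3 cells/well the evening before. After two PBS washes, they took dye at various concentrations in HBSS with 1% FCS at 37 °C. They were then washed, left unirradiated, given growth medium, and kept 24 h. Survival was read by MTT, and LD50 is the 50% kill concentration.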

[2] = Ratio of LD50 value to that of EC50 value.; assay type: functional
[3] = Distribution coefficient between octanol and phosphate buffer at pH6.0; assay type: physicochemical; conditions: pH 6
Procedure, shortened: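 Shake-flask partitioning between n-octanol and pH 6 phosphate buffer as the aqueous phase. Mixing for 3–5 min, then 1 h settling, with equilibration at 23 °C. Each phase is quantified by UV–visible spectrophotometry, and the result is reported as log P.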

Colon 26 = experiment: Effective concentration evaluated in light induced toxicity toward COLO-26, murine colon carcinoma cell line after irradiation with 15 J/cm**2 of 360-800nm light; assay type: functional, cell-based; conditions: Mus musculus, Colon 26, light or radiation study
Procedure, shortened: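 Colo-26 cells in RPMI 1640 with 10% FCS are seeded at 5×10^3 cells/well the evening before. Cells are washed with PBS and given dye in HBSS with 1% FCS for 2 h at 37 °C. After a wash, irradiation in PBS with 1% FCS uses filtered 360–800-nm tungsten-halogen light to 15 J cm⁻². Growth medium is added and cells are held 24 h. MTT read-out; EC50 is the concentration giving 50% cell kill.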

[4] = Lethal dose evaluated in dark induced toxicity toward COLO-26, murine colon carcinoma cell line; conditions: mouse, COLO-26 (Colon 26) murine colon carcinoma cells; read-out: LD50 (the source's name); procedure, shortened: as §1

Compound	CC50 [1] [nM]	Ratio [2]	logD [3]	EC50 (Colon 26) [nM]	CC50 [4] [nM]
CN(C)c1ccc(-c2cc(-c3ccc(N)cc3)[se+]c(-c3ccc(N)cc3)c2)cc1	1400	3.8	1.7	370	
CN(C)c1ccc(-c2cc(-c3ccc(N)cc3)[te+]c(-c3ccc(N4CCOCC4)cc3)c2)cc1			1		500
CN(C)c1ccc(-c2cc(-c3ccc(N(C)C)cc3)[s+]c(-c3ccc(N(C)C)cc3)c2)cc1	500	2.5	2.2	200	
Nc1ccc(-c2cc(-c3ccc(N4CCOCC4)cc3)cc(-c3ccc(N4CCOCC4)cc3)[s+]2)cc1	66000	33	1.3	2000	
c1cc(N2CCOCC2)ccc1-c1cc(-c2ccc(N3CCOCC3)cc2)[se+]c(-c2ccc(N3CCOCC3)cc2)c1	7200	9	1.2	800	
Nc1ccc(-c2cc(-c3ccccc3)cc(-c3ccc(N4CCOCC4)cc3)[te+]2)cc1	70		1		
Nc1ccc(-c2cc(-c3ccccc3)cc(-c3ccc(N4CCOCC4)cc3)[se+]2)cc1	900		0.9		
CN(C)c1ccc(-c2cc(-c3ccc(N)cc3)[se+]c(-c3ccc(N4CCOCC4)cc3)c2)cc1	1500	21	1	70	
Nc1ccc(-c2cc(-c3ccc(N4CCOCC4)cc3)cc(-c3ccc(N)cc3)[te+]2)cc1	1400		1.9		
Nc1ccc(-c2cc(-c3ccc(N4CCOCC4)cc3)cc(-c3ccc(N4CCOCC4)cc3)[se+]2)cc1	6900	3.6	1.2	1900	
Nc1ccc(-c2cc(-c3ccccc3)cc(-c3ccc(N4CCOCC4)cc3)[s+]2)cc1	1800		1.1		
CN(C)c1ccc(-c2cc(-c3ccc(N)cc3)[s+]c(-c3ccc(N)cc3)c2)cc1	100		1.9		
CN(C)c1ccc(-c2cc(-c3ccc(N)cc3)[s+]c(-c3ccc(N4CCOCC4)cc3)c2)cc1	900		0.9		
CN(C)c1ccc(-c2cc(-c3ccc(N(C)C)cc3)[se+]c(-c3ccc(N(C)C)cc3)c2)cc1	500	1.7	2.2	300	
CN(C)c1ccc(-c2cc(-c3ccccc3)[se+]c(-c3ccc(N)cc3)c2)cc1	2600	13	1.2	200	
CN(C)c1ccc(-c2cc(-c3ccc(N)cc3)[te+]c(-c3ccc(N)cc3)c2)cc1	500		2		
CN(C)c1ccc(-c2cc(-c3ccccc3)[te+]c(-c3ccc(N)cc3)c2)cc1	600		1.9		
Nc1ccc(-c2cc(-c3ccc(N4CCOCC4)cc3)cc(-c3ccccc3)[se+]2)cc1	6500		1.2		
Nc1ccc(-c2cc(-c3ccc(N4CCOCC4)cc3)cc(-c3ccc(N)cc3)[se+]2)cc1	3800	3.2	1.5	1200	
Nc1ccc(-c2cc(-c3ccc(N4CCOCC4)cc3)cc(-c3ccc(N)cc3)[s+]2)cc1	800		1.8		
CN(C)c1ccc(-c2cc(-c3ccccc3)cc(-c3ccc(N)cc3)[se+]2)cc1	400		1.3		
Nc1ccc(-c2cc(-c3ccc(N4CCOCC4)cc3)cc(-c3ccc(N4CCOCC4)cc3)[te+]2)cc1	800	1.3	1.6	600	
CN(C)c1ccc(-c2cc(-c3ccccc3)[s+]c(-c3ccc(N)cc3)c2)cc1	70		1.3		
